Measured values as given in ChEMBL document CHEMBL1126865, “Structure-activity relationship within a series of pyrazolidinone antibacterial agents. 2. Effect of side-chain modification on in vitro activity and pharmacokinetic parameters” (J Med Chem, 1993).
In brackets after ≈: the same amount, converted by molar mass.

Key:
[1] = Plasma half-life in human after intravenous administration; assay type: ADME, organism-based
Monkey = test: (§1) Plasma half-life in monkey after intravenous administration; assay type: functional, organism-based; conditions: Cercopithecidae
Summary of the method: (§2)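 Male rhesus monkeys (n = 3) dosed iv at 30 mg/kg in 0.9% saline; plasma sampled from cephalic vein over 3 h. Drug levels by agar well diffusion bioassay (E. coli ATCC4157 or Proteus providentia XC24) against standard curves in spiked plasma. Samples stored at -70 °C. Half-life = 0.693/β, β the terminal slope of plasma vs time curve.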

Rattus norvegicus = test: (§3) Plasma half-life in rats after intravenous administration; assay type: functional, organism-based
Summary of the method: (§4)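 Male Sprague-Dawley rats were given 20 mg/kg IV in 0.9% saline through an indwelling jugular cannula, which was also used for serial blood sampling. Plasma and cumulative urine (citrate pH 6.5, metabolism cages) were collected over 6 h and stored at -70 °C. Levels were measured by agar well diffusion bioassay against standard curves in plasma or citrate. Half-life = 0.693/β; recovery as % of dose.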

[2] = Maximum concentration in male CD-1 mice after sc administration of 20 mg/kg; assay type: ADME, organism-based; design: dose 20 mg/kg, route subcutaneous; conditions: CD-1, mouse, in vivo
Summary of the method: (§5)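 Male CD-1 mice received 20 mg/kg in 0.9% saline, orally or subcutaneously. Cumulative urine over 0–4 h was collected from metabolism cages into 0.1 M sodium citrate, pH 6.5, and stored at -70 °C. Drug levels were measured by agar well diffusion bioassay (E. coli ATCC4157 or Proteus providentia XC24) against spiked standard curves. Half-life = 0.693/β (terminal slope); urinary recovery as % of dose.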

[3] = Maximum concentration in male rats after iv administration of 20 mg/kg; assay type: ADME, organism-based; design: dose 20 mg/kg, route intravenous; conditions: rat, in vivo; summary of the method: as §4
[4] = Half-life period in male CD-1 mice after sc administration of 20 mg/kg; assay type: ADME, organism-based; design: dose 20 mg/kg, route subcutaneous; conditions: CD-1, mouse, in vivo; summary of the method: as §5
[5] = as §3; assay type: ADME, organism-based; conditions: rat; summary of the method: as §4
[6] = Urinary recovery in male CD-1 mice after po administration of 20 mg/kg; assay type: ADME, organism-based; design: dose 20 mg/kg, route oral; conditions: CD-1, mouse, urine; summary of the method: as §5
[7] = Urinary recovery in male rats after iv administration of 20 mg/kg; assay type: ADME, organism-based; design: dose 20 mg/kg, route intravenous; conditions: rat, urine; summary of the method: as §4
Escherichia coli [8] = test: Effective dose against Escherichia coli EC14 after po administration in mice; assay type: functional
Escherichia coli [9] = test: Effective dose against Escherichia coli EC14 after sc administration in mice; assay type: functional
Escherichia coli [10] = test: Minimum inhibitory concentration against Escherichia coli EC14 after po administration in mice; assay type: functional
Escherichia coli [11] = test: Minimum inhibitory concentration against Escherichia coli EC14 after sc administration in mice; assay type: functional
Klebsiella aerogenes = test: In vitro antibacterial activity against Enterobacter aerogenes C32; assay type: functional
Escherichia coli [12] = test: In vitro antibacterial activity against Escherichia coli EC14; assay type: functional
Haemophilus influenzae = test: In vitro antibacterial activity against Haemophilus influenza C.L; assay type: functional
Klebsiella pneumoniae = test: In vitro antibacterial activity against Klebsiella X26; assay type: functional
Pseudomonas aeruginosa = test: In vitro antibacterial activity against Pseudomonas PS72; assay type: functional
[13] = test system: Staphylococcus epidermidis; test: In vitro antibacterial activity against Staphylococcus epidermidis 222; assay type: functional
Staphylococcus aureus = test: In vitro antibacterial activity against Staphylococcus aureus X1.1; assay type: functional
Streptococcus pneumoniae = test: In vitro antibacterial activity against Streptococcus pneumoniae PARK; assay type: functional
Streptococcus pyogenes [14] = test: Effective dose against Streptococcus pyogenes (C203) after po administration in mice; assay type: functional
Streptococcus pyogenes [15] = test: Effective dose against Streptococcus pyogenes (C203) after sc administration in mice; assay type: functional
Streptococcus pyogenes [16] = test: Minimum inhibitory concentration against Streptococcus pyogenes (C203) after po administration in mice; assay type: functional
Streptococcus pyogenes [17] = test: Minimum inhibitory concentration against Streptococcus pyogenes (C203) after sc administration in mice; assay type: functional
[18] = Plasma binding expressed as percentage in rats […]; assay type: ADME, organism-based; conditions: rat, iv, read-out: Plasma binding (converted)
Summary of the method: (§6)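 Binding was measured in vitro in pooled Sprague-Dawley rat plasma at a drug concentration of 20 μg/mL by ultrafiltration and reported as % bound.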

[19] = Half-life period in male rats after iv administration of 20 mg/kg; assay type: ADME, organism-based; design: dose 20 mg/kg, route intravenous; conditions: rat, in vivo; summary of the method: as §4
[20] = Urinary recovery expressed as percentage dose in male rats after iv administration of 20 mg/kg; assay type: ADME, organism-based; design: dose 20 mg/kg, route intravenous; conditions: rat, urine; summary of the method: as §4
[21] = as §1; assay type: ADME, organism-based; conditions: simiiformes; summary of the method: as §2
[22] = Plasma binding in male rats […] expressed as percentage of plasma binding; assay type: ADME, organism-based; conditions: rat, iv, read-out: Plasma binding (converted); summary of the method: as §6
[23] = Urinary recovery expressed as percentage dose in male CD-1 mice after po administration of 20 mg/kg; assay type: ADME, organism-based; design: dose 20 mg/kg, route oral; conditions: CD-1, mouse, urine; summary of the method: as §5

Compound	Cmax [2] [µg/mL]	Cmax [3] [µg/mL]	half-life [4] [min]	half-life [5] [min]	ED50 (Escherichia coli [8]) [mg/kg]	ED50 (Escherichia coli [9]) [mg/kg]	MIC (Escherichia coli [10]) [µg/mL]	MIC (Escherichia coli [11]) [µg/mL]	MIC (Klebsiella aerogenes) [µg/mL]	MIC (Escherichia coli [12]) [µg/mL]	MIC (Haemophilus influenzae) [µg/mL]	MIC (Klebsiella pneumoniae) [µg/mL]	MIC (Pseudomonas aeruginosa) [µg/mL]	MIC [13] [µg/mL]	MIC (Staphylococcus aureus) [µg/mL]	MIC (Streptococcus pneumoniae) [µg/mL]	ED50 (Streptococcus pyogenes [14]) [mg/kg]	ED50 (Streptococcus pyogenes [15]) [mg/kg]	half-life [19] [min]	dose excreted [20] [%]	also measured
Cn1nnnc1SCC1=C(C(=O)O)N2C(=O)[C@@H](NC(=O)[C@H](O)c3ccccc3)[C@H]2SC1 [CEFAMANDOLE]																					half-life [1]: 48 min; T1/2 (Monkey): 34 min; T1/2 (Rattus norvegicus): 15 min
CO/N=C(\C(=O)NC1CN2CC(S(C)(=O)=O)=C(C(=O)O)N2C1=O)c1csc(N)n1 (stereo unspecified)	53.8	120	10.6	25	7.93	< 0.625	0.06 (≈ 0.135 µM)	0.06 (≈ 0.135 µM)	0.25 (≈ 0.562 µM)	0.06 (≈ 0.135 µM)	0.5 (≈ 1.12 µM)	0.125 (≈ 0.281 µM)	> 128	64 (≈ 144 µM)	32 (≈ 72 µM)	0.25 (≈ 0.562 µM)	13.5	1.8	24.7		dose excreted [6]: < 2%; dose excreted [7]: 80.4%; MIC (Streptococcus pyogenes [16]): 0.03 µg/mL (≈ 0.0675 µM); MIC (Streptococcus pyogenes [17]): 0.03 µg/mL (≈ 0.0675 µM); fraction unbound [18]: 0.78
CCCS(=O)(=O)C1=C(C(=O)O)N2C(=O)[C@@H](NC(=O)/C(=N/OCCCl)c3csc(N)n3)CN2C1		74.3		15					0.5 (≈ 0.96 µM)	0.125 (≈ 0.24 µM)	0.125 (≈ 0.24 µM)	0.03 (≈ 0.0576 µM)	> 128	16 (≈ 30.7 µM)	8 (≈ 15.4 µM)	0.06 (≈ 0.115 µM)			14.7	44.2	
C=CCCO/N=C(/C(=O)N[C@H]1CN2CC(S(C)(=O)=O)=C(C(=O)O)N2C1=O)c1csc(N)n1		70.3		11					0.25 (≈ 0.516 µM)	0.06 (≈ 0.124 µM)	0.125 (≈ 0.258 µM)	0.015 (≈ 0.031 µM)	128 (≈ 264 µM)	8 (≈ 16.5 µM)	4 (≈ 8.26 µM)	0.06 (≈ 0.124 µM)			11.3	53.1	half-life [21]: 36 min
CO/N=C(\C(=O)N[C@H]1CN2CC(C#N)=C(C(=O)O)N2C1=O)c1csc(N)n1	71	120	12.2	18	7.87	0.67	0.25 (≈ 0.639 µM)	0.25 (≈ 0.639 µM)	1 (≈ 2.56 µM)	0.25 (≈ 0.639 µM)	0.5 (≈ 1.28 µM)	0.25 (≈ 0.639 µM)	> 128	64 (≈ 164 µM)	64 (≈ 164 µM)	0.25 (≈ 0.639 µM)	6.68	0.625	17.9	87.8	fraction unbound [22]: 0.585; dose excreted [23]: < 2%; MIC (Streptococcus pyogenes [16]): 0.25 µg/mL (≈ 0.639 µM); MIC (Streptococcus pyogenes [17]): 0.25 µg/mL (≈ 0.639 µM)
